Measured values as given in ChEMBL document CHEMBL3751676, “Combating P-glycoprotein-mediated multidrug resistance with 10-O-phenyl dihydroartemisinin ethers in MCF-7 cells” (Eur J Med Chem, 2016).
The source made the active and inactive calls. The rule behind the calls is not given here.

Key:
MCF7 [1] = test: Cell cycle arrest in human MCF7 cells assessed as accumulation at G1 phase at 0.25 uM after 48 hrs by propidium iodide staining based flow cytometry (reference value: 62.8%); format: functional
Summary of the method: (§1)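 Cells treated for 24 h or 48 h, then trypsinized, fixed in ice-cold 70% ethanol and stained with propidium iodide for flow cytometry. Percentages of cells in G1 and sub-G1 are compared with untreated cells.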

MCF7 [2] = test: Cell cycle arrest in human MCF7 cells assessed as accumulation at G1 phase at 0.5 uM after 48 hrs by propidium iodide staining based flow cytometry (reference value: 62.8 %); format: functional; summary of the method: as §1
[3] = Cell cycle arrest in human MCF7/ADR cells assessed as accumulation at G1 phase at 0.05 uM after 24 hrs by propidium iodide staining based flow cytometry (reference value: 54.6 %); format: functional; settings: NCI/ADR-RES; summary of the method: as §1
[4] = Cell cycle arrest in human MCF7/ADR cells assessed as accumulation at G1 phase at 0.25 uM after 24 hrs by propidium iodide staining based flow cytometry (reference value: 54.6 %); format: functional; settings: NCI/ADR-RES; summary of the method: as §1
[5] = Cell cycle arrest in human MCF7/ADR cells assessed as accumulation at G1 phase at 0.05 uM after 48 hrs by propidium iodide staining based flow cytometry (reference value: 56.9 %); format: functional; settings: NCI/ADR-RES; summary of the method: as §1
[6] = Cell cycle arrest in human MCF7/ADR cells assessed as accumulation at G1 phase at 0.25 uM after 48 hrs by propidium iodide staining based flow cytometry (reference value: 56.9 %); format: functional; settings: NCI/ADR-RES; summary of the method: as §1
[7] = Cell cycle arrest in human MCF7/ADR cells assessed as accumulation at sub-G1 phase at 0.05 uM after 48 hrs by propidium iodide staining based flow cytometry (reference value: […]); format: functional; settings: NCI/ADR-RES
[8] = Cell cycle arrest in human MCF7/ADR cells assessed as accumulation at sub-G1 phase at 0.25 uM after 48 hrs by propidium iodide staining based flow cytometry (reference value: […]); format: functional; settings: NCI/ADR-RES
MCF7 [9] = test: Downregulation of cyclin D1 expression in human MCF7 cells at 0.5 uM after 24 and 48 hrs by western blot analysis; format: functional, cell-based
Summary of the method: (§2)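 Lysates from treated cells were immunoblotted. Membranes were blocked in 5% nonfat milk, incubated overnight at 4 C with antibodies to PARP, p27, cyclin D1 or cyclin B1, and detected by enhanced chemiluminescence.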

MCF7 [10] = test: Effect on cleaved PARP level in human MCF7 cells at 0.5 uM after 24 and 48 hrs by western blot analysis; format: functional, cell-based; summary of the method: as §2
MCF7 [11] = test: Downregulation of cyclin B1 expression in human MCF7 cells at 0.5 uM after 24 and 48 hrs by western blot analysis; format: functional, cell-based; summary of the method: as §2
MCF7 [12] = test: Upregulation of p27 expression in human MCF7 Cells at 0.5 uM after 24 and 48 hrs by western blot analysis; format: functional, cell-based; summary of the method: as §2
NCI/ADR-RES [13] = test: Effect on cleaved PARP level in human MCF7/ADR cells at 0.1 uM after 24 and 48 hrs by western blot analysis; format: functional, cell-based; summary of the method: as §2
[14] = Downregulation of cyclin D1 expression in human MCF7/ADR cells at 0.1 uM after 48 hrs by western blot analysis; format: functional, cell-based; settings: NCI/ADR-RES; summary of the method: as §2
[15] = Downregulation of cyclin B1 expression in human MCF7/ADR cells at 0.1 uM after 48 hrs by western blot analysis; format: functional, cell-based; settings: NCI/ADR-RES; summary of the method: as §2
NCI/ADR-RES [16] = test: Effect on p27 expression in human MCF7/ADR cells at 0.1 uM after 48 hrs by western blot analysis; format: functional, cell-based; summary of the method: as §2
MCF7 [17] = test: Cell cycle arrest in human MCF7 cells assessed as accumulation at G1 phase after 24 and 48 hrs by propidium iodide staining based flow cytometry; format: functional; summary of the method: as §1
MCF7 [18] = test: Antiproliferative activity against human MCF7 cells after 96 hrs by MTT assay; format: functional; settings: MCF7, 96 h
Summary of the method: (§3)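 MTT: cells seeded at 1.5-4.0 × 10^4 cells/mL and incubated overnight at 37 C, then exposed to 5-9 concentrations (DMSO stocks diluted in growth medium; final DMSO ≤0.5%) for 96 h. MTT added at 0.5 mg/mL for a further 4 h at 37 C and the formazan dissolved. Inhibition calculated relative to control; GI50 estimated by curve fitting; 3-5 repeats, mean ± SD.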

[19] = Antiproliferative activity against human MCF7/ADR cells after 96 hrs by MTT assay; format: functional; settings: NCI/ADR-RES; summary of the method: as §3
NCI/ADR-RES [20] = test: Selectivity index, ratio of GI50 for human MCF7 cells to GI50 for human MCF7/ADR cells; format: functional
MDR1 (ABCB1) [21] = biological target: T1, MDR1 (ABCB1) (Homo sapiens, UniProt P08183); test: Activity at MDR1 (unknown origin) expressed in MDCK cells assessed as permeability across apical to basolateral after 90 mins by LC-MS/MS analysis; format: ADME, cell-based
MDR1 (ABCB1) [22] = biological target: T1, MDR1 (ABCB1); test: Activity at MDR1 (unknown origin) expressed in MDCK cells assessed as permeability across basolateral to apical after 90 mins by LC-MS/MS analysis; format: ADME, cell-based
[23] = Permeability across apical to basolateral side in MDCK cells after 90 mins by LC-MS/MS analysis; format: ADME, cell-based, Canis lupus familiaris; settings: dog
Summary of the method: (§4)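 Wild-type MDCK cells on Transwell filters. Transport was run in HBSS pH 7.4 at 37 °C in A-B and B-A directions, and plates were separated after 90 min incubation. Efflux ratio is Papp(B-A)/Papp(A-B). Papp is reported as "<" when receiver concentrations were below the quantitation limit.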

[24] = Permeability across basolateral to apical side in MDCK cells after 90 mins by LC-MS/MS analysis; format: ADME, cell-based, Canis lupus familiaris; settings: dog; summary of the method: as §4
MCF7 [25] = test: Cell cycle arrest in human MCF7 cells assessed as accumulation at G1 phase at 0.25 uM after 24 hrs by propidium iodide staining based flow cytometry (reference value: 62.5 %); format: functional; summary of the method: as §1
MCF7 [26] = test: Cell cycle arrest in human MCF7 cells assessed as accumulation at G1 phase at 0.5 uM after 24 hrs by propidium iodide staining based flow cytometry (reference value: 62.5 %); format: functional; summary of the method: as §1

T1 sequence (P08183 whole entry): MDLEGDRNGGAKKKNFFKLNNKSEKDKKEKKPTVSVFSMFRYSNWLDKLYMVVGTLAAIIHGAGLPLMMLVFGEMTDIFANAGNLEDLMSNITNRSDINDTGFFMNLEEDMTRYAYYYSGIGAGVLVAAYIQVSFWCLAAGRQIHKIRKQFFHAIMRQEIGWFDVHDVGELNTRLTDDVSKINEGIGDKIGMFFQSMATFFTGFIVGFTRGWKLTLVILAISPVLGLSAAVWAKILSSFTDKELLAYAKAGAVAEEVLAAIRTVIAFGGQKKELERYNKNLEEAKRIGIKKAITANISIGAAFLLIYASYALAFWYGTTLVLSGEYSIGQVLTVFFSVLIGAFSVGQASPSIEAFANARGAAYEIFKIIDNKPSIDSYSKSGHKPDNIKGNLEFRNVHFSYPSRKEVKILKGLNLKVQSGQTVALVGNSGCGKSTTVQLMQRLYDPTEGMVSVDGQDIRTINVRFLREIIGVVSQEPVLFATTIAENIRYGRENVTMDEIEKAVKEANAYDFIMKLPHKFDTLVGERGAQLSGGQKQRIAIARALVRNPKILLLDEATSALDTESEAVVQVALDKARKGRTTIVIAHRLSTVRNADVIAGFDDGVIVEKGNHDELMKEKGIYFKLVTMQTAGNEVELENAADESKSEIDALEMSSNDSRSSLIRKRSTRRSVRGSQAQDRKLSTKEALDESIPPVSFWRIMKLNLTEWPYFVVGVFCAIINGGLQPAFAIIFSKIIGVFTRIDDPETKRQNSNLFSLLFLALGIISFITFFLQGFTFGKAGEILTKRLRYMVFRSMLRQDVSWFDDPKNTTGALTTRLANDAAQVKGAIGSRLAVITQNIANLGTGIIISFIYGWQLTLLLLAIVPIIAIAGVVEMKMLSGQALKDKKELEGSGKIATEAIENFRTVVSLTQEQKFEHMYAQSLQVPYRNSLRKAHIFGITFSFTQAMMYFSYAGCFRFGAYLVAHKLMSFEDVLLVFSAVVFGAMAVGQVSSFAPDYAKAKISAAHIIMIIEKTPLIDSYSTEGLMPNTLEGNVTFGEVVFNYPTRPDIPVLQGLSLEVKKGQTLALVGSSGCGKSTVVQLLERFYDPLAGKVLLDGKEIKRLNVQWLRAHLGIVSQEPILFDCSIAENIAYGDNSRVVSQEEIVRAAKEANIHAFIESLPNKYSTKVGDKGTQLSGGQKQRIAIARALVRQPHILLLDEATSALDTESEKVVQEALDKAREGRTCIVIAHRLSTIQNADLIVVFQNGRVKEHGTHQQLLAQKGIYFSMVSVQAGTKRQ

In the case of `C[C@H]1[C@@H](Oc2ccc(/C=C/C(=O)N3CCN(c4cccc(C(F)(F)F)c4)CC3)cc2)O[C@@H]2O[C@@]3(C)CC[C@H]4[C@H](C)CC[C@@H]1[C@@]24OO3`, the Activity (MCF7 [1]) is reported as 82.3%, the Activity (MCF7 [2]) is reported as 83.4% and the Activity [3] is reported as 71.5%. For the same compound, the Activity [4] was 70.2%, the Activity [5] was 65.2% and the Activity [6] was 62.6%. The Activity [7] was 2.4%, the Activity [8] was 8.7% and the inhibition (MCF7 [9]) was “Active”. For the same compound, the Activity (MCF7 [10]) was “inactive”, the inhibition (MCF7 [11]) was “Active” and the Activity (MCF7 [12]) was “Active”. For the same compound, the Activity (NCI/ADR-RES [13]) was “inactive”, the inhibition [14] was “Active” and the inhibition [15] was “Active”. For the same compound, the Activity (NCI/ADR-RES [16]) was “inactive”, the Activity (MCF7 [17]) was “Dose-dependent effect” and the GI50 (MCF7 [18]) was 320 nM. The GI50 [19] was 21 nM, the RatioGI50 (NCI/ADR-RES [20]) was 15.24 and the Papp A→B at 1.5 h (MDR1 (ABCB1) [21]) was < 1.83 ×10⁻⁶ cm/s. For the same compound, the Papp B→A at 1.5 h (MDR1 (ABCB1) [22]) was < 1 ×10⁻⁶ cm/s, the Papp A→B at 1.5 h [23] was < 1.82 ×10⁻⁶ cm/s and the Papp B→A at 1.5 h [24] was < 0.93 ×10⁻⁶ cm/s. For the same compound, the Activity (MCF7 [25]) was 70% and the Activity (MCF7 [26]) was 73.8%.
